Results reported in ChEMBL document CHEMBL1629709, “Inhibition of melanogenesis and oxidation by protocatechuic acid from Origanum vulgare (oregano)” (J Nat Prod, 2010).
≈ marks a conversion by molar mass, not a printed value. Calls of active or inactive are those of the source. The rule behind the calls is not given here.

Assays:
[1] = tested on: B16; test: Cytotoxicity against mouse B16 cells up to 100 ug/ml after 72 hrs by MTT assay; format: cell-based; settings: b16, 72 h
Outline: (§1)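 B16 or Hs68 cells (1 × 10^4/well) seeded ≥24 h in DMEM with 10% FBS, then treated 72 h with 0, 5, 10, 20, 50, 100 µg/mL. MTT (0.5 mg/mL) for 4 h, formazan dissolved in DMSO, A570 read. Viability given as % of 0.1% DMSO vehicle culture; independent triplicates, mean ± SD.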

[2] = tested on: Hs68; test: Cytotoxicity against human HS68 cells up to 100 ug/ml after 72 hrs by MTT assay; format: cell-based; settings: hs68, 72 h; outline: as §1
[3] = target: T1, Tyrosinase (Mus musculus) (UniProt P11344); test: Inhibition of tyrosinase in mouse B16 cells at 10 to 20 ug/ml after 72 hrs by spectrophotometry; format: cell-based
T1 sequence (whole entry): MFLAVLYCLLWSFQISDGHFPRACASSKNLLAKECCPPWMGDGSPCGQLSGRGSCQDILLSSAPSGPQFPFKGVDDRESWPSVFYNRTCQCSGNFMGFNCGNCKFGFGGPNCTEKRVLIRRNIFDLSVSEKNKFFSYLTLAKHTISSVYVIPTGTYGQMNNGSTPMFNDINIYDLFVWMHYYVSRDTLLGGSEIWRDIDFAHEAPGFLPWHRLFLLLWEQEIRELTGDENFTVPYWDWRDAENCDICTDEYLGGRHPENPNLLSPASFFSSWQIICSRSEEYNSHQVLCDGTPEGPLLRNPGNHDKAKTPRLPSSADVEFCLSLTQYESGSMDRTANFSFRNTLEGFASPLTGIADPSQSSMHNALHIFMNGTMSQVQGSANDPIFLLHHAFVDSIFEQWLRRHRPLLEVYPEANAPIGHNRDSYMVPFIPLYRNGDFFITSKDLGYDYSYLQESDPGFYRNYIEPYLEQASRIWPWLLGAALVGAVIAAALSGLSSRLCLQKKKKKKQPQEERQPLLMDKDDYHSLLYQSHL
Outline: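 B16 cells (1 × 10^5 cells/mL) plated ≥24 h, then α-MSH (1 µM) alone or with 10 or 20 µg/mL agent for 72 h. Lysed in 50 mM sodium phosphate pH 6.8 with 1% Triton X-100 and freeze-thawed. 100 µL of 10 mM DOPA added, 37 °C for 4 h, DOPA oxidation read at A475 against α-MSH control; independent triplicates.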

[4] = target: T1, Tyrosinase (Mus musculus); test: Inhibition of DOPA oxidase activity of tyrosinase in mouse B16 cells at 10 to 20 ug/ml after 72 hrs by colorimetry; format: cell-based
Outline: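 B16 cells (1 × 10^5 cells/mL) plated ≥24 h, then α-MSH (1 µM) alone or with 10 or 20 µg/mL agent for 72 h. Lysed in 50 mM sodium phosphate pH 6.8 with 1% Triton X-100 and freeze-thawed. Substrate of 6.3 mM MBTH, 1.1 mM DOPA, pH 7.1 buffer with 4% DMF added. 37 °C for 4 h, A508 read against α-MSH control; independent triplicates.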

[5] = tested on: Radical scavenging activity; test: Antioxidant activity assessed as DPPH radical scavenging activity at 1 ug/ml after 30 mins; format: functional
Outline: (§2)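 Sample (100 µL) added to 900 µL of 0.1 mM ethanolic DPPH and kept 30 min in the dark, then A517 read. Scavenging (%) = (1 − Asample/Acontrol) × 100. Control lacks test agent; ascorbic acid used as standard. EC50 estimated from the % inhibition versus concentration plot; mean ± SD, n = 3.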

[6] = tested on: Radical scavenging activity; test: Antioxidant activity assessed as DPPH radical scavenging activity at 5 ug/ml after 30 mins; format: functional; outline: as §2
[7] = tested on: Radical scavenging activity; test: Antioxidant activity assessed as DPPH radical scavenging activity at 10 ug/ml after 30 mins; format: functional; outline: as §2
[8] = tested on: Radical scavenging activity; test: Antioxidant activity assessed as DPPH radical scavenging activity at 20 ug/ml after 30 mins; format: functional; outline: as §2
[9] = tested on: Radical scavenging activity; test: Antioxidant activity assessed as DPPH radical scavenging activity at 100 ug/ml after 30 mins; format: functional; outline: as §2
[10] = tested on: Radical scavenging activity; test: Antioxidant activity assessed as DPPH radical scavenging activity after 30 mins; format: functional; outline: as §2
[11] = Antioxidant activity assessed as trolox equivalent of ABTS radical scavenging activity after 12 to 16 hrs; format: functional
Outline: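 ABTS (7 mM) oxidized with 2.45 mM potassium persulfate (final) in the dark at room temperature for 12–16 h. Diluted with ethanol to A734 0.70 ± 0.02 at 30 °C. 0.1 mL sample added to 2.9 mL, 20 min at 30 °C, A734 read. TEAC reported as mg Trolox/g, from the concentration giving the same absorbance change as 1 mg Trolox.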

[12] = Antioxidant activity assessed as reducing capacity of the compound up to 100 ug/ml after 20 mins; format: functional
Outline: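 Sample (0.2 mL; 0, 1, 5, 10, 20, 100 µg/mL) mixed with sodium phosphate buffer pH 6.6 and 1% potassium ferricyanide, 50 °C for 20 min. 10% TCA added, centrifuged at 10000g for 10 min. Upper layer mixed with water and 0.1% FeCl3. A700 taken directly as reducing power; ascorbic acid standard; mean ± SD, n = 3.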

[13] = Antioxidant activity assessed as ferrous ion chelating effect after 10 mins; format: functional
Outline: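 Ferrozine method. 10 µL sample with 20 µL of 2 mM FeCl2 for 5 min, then 40 µL of 5 mM ferrozine added and volume brought to 1 mL with water. Shaken and held 10 min at room temperature, A562 read. EDTA as positive control. Chelation (%) = (1 − Asample/Acontrol) × 100.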

[14] = Antioxidant activity assessed as inhibition of Fe2+/ascorbate-induced lipid peroxidation by TBA assay; format: functional
Outline: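 Commercial liposomes (225–250 nm) with 10 mM FeSO4 and 10 mM ascorbic acid (11 µL each) plus compound in 50 mM sodium phosphate buffer pH 7.4, 2.5 mL final volume, 37 °C for 1 h. Stopped with TBA/TCA and EDTA, then heated at 100 °C for 20 min. Centrifuged and MDA adduct read at A532. Four replicates; inhibition (%) = (1 − Asample/Acontrol) × 100.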

[15] = tested on: Liver; test: Antioxidant activity in mouse liver assessed as inhibition of Fe2+/ascorbate-induced lipid peroxidation up to 20 ug/ml by TBARS assay relative to control; format: functional, tissue-based
Outline: (§3)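 Male ICR mice, 7 weeks, 30–35 g. Liver or brain homogenized 1:1 (w/v) in ice-cold 40 mM Tris-HCl pH 7.4 and spun at 3000g. Supernatant incubated with sample (20 or 100 µg/mL), 10 µM FeSO4 and 0.1 mM ascorbic acid, 37 °C for 1 h. TCA then TBA added, 80 °C for 20 min, A532 of MDA-TBA read with MDA standard; % inhibition versus control.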

[16] = tested on: Liver; test: Antioxidant activity in mouse liver assessed as inhibition of Fe2+/ascorbate-induced lipid peroxidation up to 100 ug/ml by TBARS assay relative to control; format: functional, tissue-based; outline: as §3
[17] = Antioxidant activity in mouse BNL-CL2 cells assessed as inhibition of H2O2-induced ROS production at 20 ug/ml by DCFHDA assay; format: functional; settings: BNL CL.2, values are per cent of control
Outline: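 BNLCL2 cells (1 × 10^5 cells/mL) exposed 24 h to 20 µg/mL agent. Detached, washed, loaded with 10 µM DCFH-DA in PBS for 30 min at 37 °C, then stimulated with 0.1 mM H2O2 for 30 min at 37 °C. DCF fluorescence read at ex 504/em 524 nm against H2O2-treated cells. Independent triplicates.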

[18] = tested on: B16; test: Antimelanogenic activity in mouse B16 cells assessed as inhibition of alpha-MSH-induced melanin formation after 72 hrs by spectrophotometry; format: functional, cell-based
Outline: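 B16 cells (1 × 10^5 cells/mL) grown 24 h, then α-MSH (1 µM) plus 10 or 20 µg/mL compound in phenol red-free DMEM for 72 h. Melanin released into the medium read at OD 405 nm and expressed as % of 0.1% DMSO vehicle control. Independent triplicate experiments, mean ± SD.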

[19] = tested on: B16; test: Effect on nuclear morphology of mouse B16 cells at 20 ug/ml after 72 hrs by Hoechst 33342 staining in presence of alpha-MSH; format: ADME, cell-based; settings: b16, 72 h
Outline: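 B16 cells (1 × 10^5 cells/mL) given α-MSH (1 µM) alone or with 20 µg/mL compound for 72 h. Fixed in 4% paraformaldehyde, nuclei stained with 0.1 µg/mL Hoechst 33342, and viewed by inverted fluorescence microscopy (200×).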

[20] = tested on: B16; test: Antimelanogenic activity in mouse B16 cells assessed as decrease in MCIR expression at 20 ug/ml after 72 hrs by flow cytometry assay; format: functional; settings: B16, 72 h
Outline: (§4)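 B16 cells (1 × 10^5 cells/mL) given α-MSH (1 µM) alone or with 20 µg/mL compound for 72 h. Mouse primary antibodies (1:300) 45 min at 4 °C, FITC anti-mouse IgG (1:500) 30 min at 4 °C. Read by flow cytometry against a normal mouse IgG1 isotype control; n = 3.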

[21] = tested on: B16; test: Antimelanogenic activity in mouse B16 cells assessed as decrease in MC1R expression at 20 ug/ml after 72 hrs by Western blotting; format: functional, cell-based
Outline: (§5)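 B16 cells (1 × 10^5 cells/mL) given α-MSH (1 µM) alone as control or α-MSH plus 20 µg/mL compound, 72 h. Lysis at 4 °C for 20 min in Tris-HCl pH 7.5 buffer with 1% Triton X-100, EGTA, NaCl and PMSF. 40 µg protein run on 12.5% SDS-PAGE and transferred to nitrocellulose. Blocked in 5% skim milk. Probed with target and β-actin antibodies, HRP secondary, ECL detection.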

[22] = tested on: B16; test: Antimelanogenic activity in mouse B16 cells assessed as decrease in MITF expression at 20 ug/ml after 72 hrs by Western blotting; format: functional, cell-based; outline: as §5
[23] = tested on: B16; test: Antimelanogenic activity in mouse B16 cells assessed as decrease in TRP2 expression at 20 ug/ml after 72 hrs by flow cytometry assay; format: functional; settings: B16, 72 h; outline: as §4
[24] = tested on: B16; test: Antimelanogenic activity in mouse B16 cells assessed as decrease in MITF expression at 20 ug/ml after 72 hrs by flow cytometry assay; format: functional; settings: B16, 72 h; outline: as §4
[25] = tested on: B16; test: Antimelanogenic activity in mouse B16 cells assessed as decrease in tyrosinase expression at 20 ug/ml after 72 hrs by flow cytometry assay; format: functional; settings: B16, 72 h; outline: as §4
[26] = tested on: B16; test: Antimelanogenic activity in mouse B16 cells assessed as decrease in TRP1 expression at 20 ug/ml after 72 hrs by flow cytometry assay; format: functional; settings: B16, 72 h; outline: as §4
[27] = tested on: B16; test: Antimelanogenic activity in mouse B16 cells assessed as decrease in tyrosinase expression at 20 ug/ml after 72 hrs by Western blotting; format: functional, cell-based; outline: as §5
[28] = tested on: B16; test: Antimelanogenic activity in mouse B16 cells assessed as decrease in TRP2 expression at 20 ug/ml after 72 hrs by Western blotting; format: functional, cell-based; outline: as §5
[29] = tested on: B16; test: Antimelanogenic activity in mouse B16 cells assessed as decrease in TRP1 expression at 20 ug/ml after 72 hrs by Western blotting; format: functional, cell-based; outline: as §5
[30] = tested on: Brain; test: Antioxidant activity in mouse brain assessed as Fe2+/ascorbate-induced lipid peroxidation up to 100 ug/ml by TBARS assay relative to control

Row | SMILES | Activity [1] | Activity [2] | inhibition [3] | inhibition [4] | Activity [5] | Activity [6] | Activity [7] | Activity [8] | Activity [9] | EC50 [10] | EC50 [11] | response, % of control at 20 µg/mL [17] | other results
1 | OC[C@H]1O[C@@H](Oc2ccc(O)cc2)[C@H](O)[C@@H](O)[C@@H]1O [ARBUTIN] | Toxic | Toxic | 33.1% | 30.9% | – | – | – | – | – | – | – | – | –
2 | O=C(O)c1ccc(O)c(O)c1 [PROTOCATECHUIC ACID] | Non-toxic | Non-toxic | 22.2% | 57.4% | 43% | 68.4% | 70.4% | 74.6% | 82.7% | 2.1 µg/mL (≈ 13.6 µM) | 4 µg/mL | 85.1% | Activity [12]: inactive; Activity [13]: inactive; inhibition [14]: Dose-dependent effect; Activity [15]: Dose-dependent effect; Activity [16]: Dose-dependent effect; inhibition [18]: Dose-dependent effect; Activity [19]: Non-toxic; inhibition at 20 µg/mL [20]: 21.1%; inhibition [21]: Active; inhibition [22]: Active; inhibition at 20 µg/mL [23]: 29.3%; inhibition at 20 µg/mL [24]: 46.6%; inhibition at 20 µg/mL [25]: 34.8%; inhibition at 20 µg/mL [26]: 54.6%; inhibition [27]: Active; inhibition [28]: Active; inhibition [29]: Active; MDA-TBA level relative to control [30]: 14.9%
3 | O=C1O[C@H]([C@@H](O)CO)C(O)=C1O [ASCORBIC ACID] | Toxic | Toxic | 29.8% | 41.7% | 0% | 62.5% | 71.3% | 81.4% | 87.6% | 4.2 µg/mL (≈ 23.8 µM) | 4.9 µg/mL | 102% | –
4 | Cc1c(C)c2c(c(C)c1O)CCC(C)(C(=O)O)O2 (configuration not stated) [TROLOX] | – | – | – | – | – | – | – | – | – | – | – | 81.2% | –
